# C8 TRAIL sens – viability loss with TRAIL in NB7+C8 cells, primary screen, TRAIL sensitizer project, cell-based, ATPlite luminescence; inhibition (viability loss, TRAIL sensitization), % at 10 µM; 360,000 compounds, 1% hits; AID 624354, 2012;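 active means compounds causing at least 50% loss of cell viability in the single-dose screen, relative to plate controls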
# FLuc inh counter – firefly luciferase enzyme inhibitors, primary screen, artefact control for luciferase-based inhibitor screens, biochemical, luminescence, ATPLite; Luciferin 4-monooxygenase (Photinus pyralis), P08659; AID 1006, 2008; 200,000 compounds, 1.5% hits; 10 min; inhibition, % at 10 µM;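 active means inhibition above about 50% when tested at 10 µM, limit read from the data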
# Target sequence (P08659 whole entry, looked up): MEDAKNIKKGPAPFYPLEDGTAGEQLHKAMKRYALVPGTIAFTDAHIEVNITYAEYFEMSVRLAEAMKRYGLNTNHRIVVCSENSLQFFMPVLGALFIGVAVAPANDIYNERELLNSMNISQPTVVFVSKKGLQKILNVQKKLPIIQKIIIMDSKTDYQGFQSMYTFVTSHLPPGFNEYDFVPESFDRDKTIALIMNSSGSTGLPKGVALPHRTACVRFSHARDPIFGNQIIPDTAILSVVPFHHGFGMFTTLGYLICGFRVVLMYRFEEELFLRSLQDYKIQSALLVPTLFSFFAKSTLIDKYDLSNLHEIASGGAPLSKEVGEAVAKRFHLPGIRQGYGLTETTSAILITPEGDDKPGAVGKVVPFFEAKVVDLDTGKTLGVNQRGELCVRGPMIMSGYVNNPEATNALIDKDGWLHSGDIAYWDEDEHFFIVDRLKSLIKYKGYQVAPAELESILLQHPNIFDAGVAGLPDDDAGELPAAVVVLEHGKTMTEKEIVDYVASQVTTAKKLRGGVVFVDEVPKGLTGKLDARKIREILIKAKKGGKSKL
# HSP90 refold inh – HSP90 inhibitors, primary screen, cell lysate, luminescence; Heat shock protein HSP 90 (rabbit reticulocyte lysate; luciferase refolding); Rabbit reticulocyte lysate, luciferase refolding luminescence, 3 h; 290,000 compounds, 0.91% hits; AID 1789, 2009; inhibition, % at 5.6 µM;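 active means inhibition above the screen-wide mean plus 3 SD, computed separately per campaign, cut at about 16% in these data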;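 further: 0% = DMSO wells and 100% = 60 µM geldanamycin wells; inhibitors lower the luminescence because luciferase stays unfolded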
# FLuc stim CS – FLuc activators, initial screening, artefact control for FLuc-dependent activation tests, biochemical, ATPlite luminescence | activation factor at 10 µM | AID 1027, 2008 | ATPlite luciferase biochemical, 10 min; 0 = ATP-free wells, 1 = DMSO control | Luciferin 4-monooxygenase (Photinus pyralis), P08659 | 200,000 tested, under 10 active;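 active means luciferase activation factor, scaled between plate controls, of at least 2 with compound at 10 µM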
#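 Assay system: Luciferase/luciferin detection reagent, cell-free biochemical luciferase assay / Also added: ATP substrate / Schedule: 10 min at ambient temperature / Measured by: luminescence measurement of luciferase light output / Benchmarks: low control with PBS replacing ATP, high control enzyme plus ATP without compound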
# PPC-1+TRAIL kill – compounds killing PPC-1 cancer cells with TRAIL present, primary screen, TRAIL potentiator project, ATPLite luminescence, uHTS; AID 1443, 2008; cell killing (% activity), % at 4 µM or 5 µM; PPC-1 cells + TRAIL, ATPLite viability luminescence; 220,000 compounds, 0.41% hits;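 active means cell killing above 50% in the first pass at 4 µM, then a duplicate retest at 5 µM averaging 50% or more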;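 further: plate controls were cells with TRAIL plus DMSO for no effect and medium-only wells lacking cells for full effect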
# HSP90 confirm – HSP90 inhibitors, confirmation, cell lysate, luminescence | shares compounds with HSP90 refold inh | rabbit reticulocyte lysate, luciferase refolding luminescence, 3 h | inhibition, % at 5.9 µM | 2,300 compounds, 64% hits | AID 1846, 2009; in the data active means inhibition above about 18%;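 further: 0% = vehicle wells and 100% = reference inhibitor wells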
# FLuc counter – firefly luciferase inhibitors, HSP90 counter-screen, confirmation, artefact control for HSP90 inhibitor project, biochemical, luminescence, triplicate. 2,300 compounds, 48% hits. AID 1847, 2009. shares compounds with HSP90 refold inh. purified native firefly luciferase. inhibition, % at 5.9 µM;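 active means inhibition above the mean inhibition of all tested sample wells plus 3 SD, cut at about 10% in these data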;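 further: 0% = DMSO with luciferase and 100% = wells lacking luciferase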
# Starred values were filed as active, the others as inactive; . = not tested or not shown. An excerpt weighted towards active compounds, which were near 2% of everything screened.
SMILES,C8 TRAIL sens,FLuc inh counter,HSP90 refold inh,FLuc stim CS,PPC-1+TRAIL kill,HSP90 confirm,FLuc counter
Cc1ccc(-c2c[n+](CC(=O)Nc3nc(-c4ccc(F)cc4)cs3)c3n2CCC3)cc1,18,-3,26*,1,13,19*,-3
CCN1CCN(CCNC(=O)c2ccc(/C=C3/Sc4ccccc4N(Cc4cccc(Cl)c4)C3=O)cc2)CC1,26,-6,2,1.1,-3,.,.
CCOC(=O)N1CCN(C(=O)c2ccc3nc(N4CCCCC4)sc3c2)CC1,-10,-8,22*,1.1,-12,23*,-6
c1ccc(-n2cnc3cc(NCc4cccs4)ccc32)cc1,-2,22,51*,0.8,16,63*,61*
COc1ccc(OC)c(S(=O)(=O)N2CCCC(C(=O)NCc3cccnc3)C2)c1 (centres undefined),-16,.,-1,.,.,.,.
COc1ccc(/C=N/Nc2nc(C(=O)O)cs2)cc1,-3,.,66*,.,.,90*,74*
COCc1cn(CC(C)n2c(=O)c3ccccc3n2Cc2cc(C(C)C)no2)nn1 (centres undefined),8,.,.,.,.,.,.
Cc1ccc(-c2cc(C(=O)N3CCCCCC3)no2)cc1,44,.,23*,.,.,29*,20*
Cc1ccc(NC(=O)CSc2nc(=O)n(CCN(C)C)c3c2CCCC3)cc1Cl,8,.,.,.,.,.,.
Cc1ccc(CC2(C)C(=O)Nc3c(Cl)cccc32)cc1 (centres undefined),-23,.,.,.,.,.,.
Nc1ccc(N=Nc2ccccc2O)c(N)c1,16,.,.,.,.,.,.
CCOC(=O)c1sc(NC(=O)Nc2ccccc2F)nc1C,77*,84*,37*,0.2,54*,76*,71*
OC(c1ccccc1)c1ncc(-c2cccc(F)c2)[nH]1 (centres undefined),-2,.,.,.,.,.,.
Cc1ccccc1C(=O)Nc1ccc(C(=O)N/N=C/c2ccc(O)cc2)cc1,-1,.,-6,.,.,.,.
N/C(=N\OC(=O)/C=C/c1ccccc1Cl)c1ccncc1,8,24,31*,0.8,.,2,-19
Cn1c(-c2ccccc2)cnc1SCC(=O)N1CCCCC1,16,41,33*,0.6,-4,64*,56*
COC(=O)c1ccc(Cn2nc(C)cc2C)cc1,0,-6,24*,1.1,20,8,-9
CCOC(=O)C1=NN(c2ccccc2)C2=NC(C)=C(C(=O)OC)C(c3ccc(C)cc3)N12 (centres undefined),5,-6,3,1.1,6,.,.
CC(=O)NCCc1ccc(C(=O)COC(=O)c2cccs2)cc1,19,.,.,.,.,.,.
Cc1ccnc(SC2CC(=O)N(c3ccc(C(C)C)cc3)C2=O)n1 (centres undefined),-9,.,32*,.,.,-7,-5
CCOc1ccc2c(c1)c(N=Nc1cccc(C(=O)O)c1)c(O)n2C,1,2,27*,1,1,30*,6
CCOc1ccccc1N1CCN(C(=O)c2cc(S(=O)(=O)N(C)C)ccc2N2CCCC2)CC1,3,.,.,.,.,.,.
O=C(O)c1ccc(Cl)cc1NC(=O)C1CCN(S(=O)(=O)c2cccs2)CC1,-11,.,.,.,.,.,.
COc1cccc(CNc2nc3cc(-c4cccc(Cl)c4)sc3c(=O)n2C)c1,7,.,.,.,.,.,.
O=C(NCCc1cccs1)c1ccc(Cl)cc1,38,.,19*,.,13,45*,41*
CC(C)Oc1ccc(CCC(=O)NNC(=S)Nc2ccccc2)cc1,-20,.,18*,.,-1,-6,-10
O=C(NCc1ccco1)C1(c2ccccc2)CCCC1,2,0,-3,1,12,.,.
CN(C)c1cccc(C(=O)NNC(=O)/C=C/c2cccs2)c1,3,.,.,.,.,.,.
COc1cc2c(cc1OC)CN(C1CC(=O)N(c3c(C)cccc3C)C1=O)CC2 (centres undefined),-13,-6,0,1.1,11,.,.

# High-throughput results as filed in PubChem BioAssay.
